# Laboratory results as given in ChEMBL document CHEMBL1137677, “Synthesis, pharmacological screening, quantum chemical and in vitro permeability studies of N-Mannich bases of benzimidazoles through bovine cornea” (Eur J Med Chem, 2009).
# How the values were obtained:
# [1] = Apparent permeability across bovine cornea assessed as lag time of permeation by UV-visible spectrophotometer; assay type: ADME, tissue-based, Bos taurus; settings: cattle
# How it was run: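 Fresh bovine cornea, taken within 1 h of sacrifice with lens and iris removed, was mounted in a side-by-side perfusion cell. Donor held 7 mL of drug in 0.01 M methanolic phosphate buffer, pH 7. Receptor was sampled 1 mL every 15 min for 3 h and replaced with buffer pre-equilibrated at 37 °C. Drug was quantified by UV-vis absorbance. Lag time is the time to reach a steady concentration gradient across the membrane.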
# [2] = Acute toxicity in po dosed Wistar albino mouse assessed as mortality after 24 hrs by Karber's arithmetical method; assay type: organism-based; settings: in vivo
# How it was run: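 Wistar albino mice of either sex, six per group; compounds given orally by gavage as suspension in 1% carboxymethyl cellulose at 100, 200, 400, 800 or 1000 mg/kg. Mortality recorded over 24 h; LD50 calculated by Karber's arithmetical method.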
# Mus musculus [3] = assay: Analgesic activity in Wistar albino mouse assessed as protection against acetic acid-induced writhing at 20 mg/kg, po administered 30 mins prior to acetic acid challenge measured after 30 mins; assay type: functional
# How it was run: (§1)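 Wistar albino mice of either sex were dosed orally by gavage with a suspension in 1% carboxymethyl cellulose, 30 min before the writhing agent (0.6% v/v aqueous acetic acid, 1 mL/100 g). Writhings were counted over 30 min and expressed as percentage protection. Significance was tested by Student's t-test.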
# Mus musculus [4] = assay: Analgesic activity in Wistar albino mouse assessed as protection against acetic acid-induced writhing at 40 mg/kg, po administered 30 mins prior to acetic acid challenge measured after 30 mins; assay type: functional; how it was run: as §1
# Rattus norvegicus [5] = assay: Antiinflammatory activity in Wistar albino rat assessed as reduction in formalin-induced paw edema volume at 40 mg/kg, po administered 30 mins prior to formalin challenge measured after 30 mins by plethysmography; assay type: functional; design: scale not given: the % may be the effect or the level left
# How it was run: (§2)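 Wistar albino rats received the compound orally as a suspension in 1% carboxymethyl cellulose, 30 min before subplantar formalin (0.1 mL of 1% w/v). Paw volume was read by plethysmography at 30, 60, 90 and 120 min after formalin and expressed as % reduction of edema. Significance was tested by Student's t-test.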
# Rattus norvegicus [6] = assay: Antiinflammatory activity in Wistar albino rat assessed as reduction in formalin-induced paw edema volume at 40 mg/kg, po administered 30 mins prior to formalin challenge measured after 60 mins by plethysmography; assay type: functional; design: scale not given: the % may be the effect or the level left; how it was run: as §2
# Rattus norvegicus [7] = assay: Antiinflammatory activity in Wistar albino rat assessed as reduction in formalin-induced paw edema volume at 40 mg/kg, po administered 30 mins prior to formalin challenge measured after 90 mins by plethysmography; assay type: functional; design: scale not given: the % may be the effect or the level left; how it was run: as §2
# Rattus norvegicus [8] = assay: Antiinflammatory activity in Wistar albino rat assessed as reduction in formalin-induced paw edema volume at 40 mg/kg, po administered 30 mins prior to formalin challenge measured after 120 mins by plethysmography; assay type: functional; design: scale not given: the % may be the effect or the level left; how it was run: as §2
# Rattus norvegicus [9] = assay: Antiinflammatory activity in Wistar albino rat assessed as reduction in formalin-induced paw edema volume at 50 mg/kg, po administered 30 mins prior to formalin challenge measured after 30 mins by plethysmography; assay type: functional; design: scale not given: the % may be the effect or the level left
# How it was run: (§3)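 Standard-drug arm, given orally to Wistar albino rats 30 min before subplantar formalin (0.1 mL of 1% w/v). Paw volumes were measured by plethysmography at 30, 60, 90 and 120 min post-formalin and expressed as % reduction of edema.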
# Rattus norvegicus [10] = assay: Antiinflammatory activity in Wistar albino rat assessed as reduction in formalin-induced paw edema volume at 50 mg/kg, po administered 30 mins prior to formalin challenge measured after 60 mins by plethysmography; assay type: functional; design: scale not given: the % may be the effect or the level left; how it was run: as §3
# Rattus norvegicus [11] = assay: Antiinflammatory activity in Wistar albino rat assessed as reduction in formalin-induced paw edema volume at 50 mg/kg, po administered 30 mins prior to formalin challenge measured after 90 mins by plethysmography; assay type: functional; design: scale not given: the % may be the effect or the level left; how it was run: as §3
# Rattus norvegicus [12] = assay: Antiinflammatory activity in Wistar albino rat assessed as reduction in formalin-induced paw edema volume at 50 mg/kg, po administered 30 mins prior to formalin challenge measured after 120 mins by plethysmography; assay type: functional; design: scale not given: the % may be the effect or the level left; how it was run: as §3
# Mus musculus [13] = assay: Analgesic activity in Wistar albino mouse assessed as protection against acetic acid-induced writhing at 100 mg/kg, po administered 30 mins prior to acetic acid challenge measured after 30 mins; assay type: functional; how it was run: as §1
# Mus musculus [14] = assay: Analgesic activity in Wistar albino mouse assessed as protection against acetic acid-induced writhing at 200 mg/kg, po administered 30 mins prior to acetic acid challenge measured after 30 mins; assay type: functional; how it was run: as §1
# Rattus norvegicus [15] = assay: Antiinflammatory activity in Wistar albino rat assessed as reduction in formalin-induced paw edema volume at 200 mg/kg, po administered 30 mins prior to formalin challenge measured after 30 mins by plethysmography; assay type: functional; design: scale not given: the % may be the effect or the level left; how it was run: as §2
# Rattus norvegicus [16] = assay: Antiinflammatory activity in Wistar albino rat assessed as reduction in formalin-induced paw edema volume at 200 mg/kg, po administered 30 mins prior to formalin challenge measured after 60 mins by plethysmography; assay type: functional; design: scale not given: the % may be the effect or the level left; how it was run: as §2
# Rattus norvegicus [17] = assay: Antiinflammatory activity in Wistar albino rat assessed as reduction in formalin-induced paw edema volume at 200 mg/kg, po administered 30 mins prior to formalin challenge measured after 90 mins by plethysmography; assay type: functional; design: scale not given: the % may be the effect or the level left; how it was run: as §2
# Rattus norvegicus [18] = assay: Antiinflammatory activity in Wistar albino rat assessed as reduction in formalin-induced paw edema volume at 200 mg/kg, po administered 30 mins prior to formalin challenge measured after 120 mins by plethysmography; assay type: functional; design: scale not given: the % may be the effect or the level left; how it was run: as §2
Structure (SMILES),Tlag [1],LD50 at 24 h [2],Activity (Mus musculus [3]),Activity (Mus musculus [4]),Activity (Rattus norvegicus [5]),Activity (Rattus norvegicus [6]),Activity (Rattus norvegicus [7]),Activity (Rattus norvegicus [8]),Activity (Mus musculus [13]),further results
c1ccc2[nH]cnc2c1 [BENZIMIDAZOLE],18.81 min,–,–,–,–,–,–,–,–,–
CCN(CC)Cn1c(/C=C/c2ccccc2)nc2ccccc21,4.9 min,175 mg/kg,32.2%,47.49%,20%,50%,51%,56%,–,–
C(=C\c1nc2ccccc2n1CN1CCCCC1)/c1ccccc1,4.51 min,180 mg/kg,29.56%,43.8%,48%,56%,59%,62%,–,–
O=C(O)Cc1ccccc1Nc1c(Cl)cccc1Cl [DICLOFENAC],3.36 min,–,–,–,–,–,–,–,–,Activity (Rattus norvegicus [9]): 48%; Activity (Rattus norvegicus [10]): 65%; Activity (Rattus norvegicus [11]): 64%; Activity (Rattus norvegicus [12]): 65%
C(=C\c1nc2ccccc2[nH]1)/c1ccccc1,9.57 min,–,–,–,–,–,–,–,–,–
CC(=O)Nc1ccc(O)cc1 [ACETAMINOPHEN],1.55 min,–,–,–,–,–,–,–,47.76%,–
CN(C)Cn1cnc2ccccc21,15.31 min,> 1000 mg/kg,–,–,–,–,–,–,25.87%,Activity (Mus musculus [14]): 31.4%; Activity (Rattus norvegicus [15]): 48%; Activity (Rattus norvegicus [16]): 51%; Activity (Rattus norvegicus [17]): 64%; Activity (Rattus norvegicus [18]): 53%
C(=C\c1nc2ccccc2n1CN1CCOCC1)/c1ccccc1,7.33 min,200 mg/kg,20.58%,27.45%,52%,59%,74%,70%,–,–
CCN(CC)Cn1cnc2ccccc21,16.79 min,> 1000 mg/kg,–,–,–,–,–,–,11.35%,Activity (Mus musculus [14]): 43.8%; Activity (Rattus norvegicus [15]): 28%; Activity (Rattus norvegicus [16]): 59%; Activity (Rattus norvegicus [17]): 63%; Activity (Rattus norvegicus [18]): 61%
Cc1nc2ccccc2[nH]1,11.68 min,–,–,–,–,–,–,–,–,–
